According to ChEMBL document CHEMBL5614435:
Active and inactive are the calls of the source. The calls are words filed in the database; no cut-off is given here. Bridge positions count the residues as written; N and C are the ends. Peptide text beside a SMILES is read from it.

Experiments:
Format in all cases: functional
INS-1E = test: Induction of insulin secretion in rat INS-1E cells assessed as median fold increase at 20 nM pretreated with glucose for 30 mins followed by KRBH washout for 30 mins and subsequent glucose and compound addition for another 30 mins by ELISA
[1] = target: Amyloid-beta precursor protein (Homo sapiens) (UniProt P05067); test: Amyloid aggregation property at high concentration over 3 days by thioflavin-T fluorescence assay; settings: time 3.0 day
Chain of Amyloid-beta precursor protein (Homo sapiens) (P05067 whole entry, the tested form may be a part): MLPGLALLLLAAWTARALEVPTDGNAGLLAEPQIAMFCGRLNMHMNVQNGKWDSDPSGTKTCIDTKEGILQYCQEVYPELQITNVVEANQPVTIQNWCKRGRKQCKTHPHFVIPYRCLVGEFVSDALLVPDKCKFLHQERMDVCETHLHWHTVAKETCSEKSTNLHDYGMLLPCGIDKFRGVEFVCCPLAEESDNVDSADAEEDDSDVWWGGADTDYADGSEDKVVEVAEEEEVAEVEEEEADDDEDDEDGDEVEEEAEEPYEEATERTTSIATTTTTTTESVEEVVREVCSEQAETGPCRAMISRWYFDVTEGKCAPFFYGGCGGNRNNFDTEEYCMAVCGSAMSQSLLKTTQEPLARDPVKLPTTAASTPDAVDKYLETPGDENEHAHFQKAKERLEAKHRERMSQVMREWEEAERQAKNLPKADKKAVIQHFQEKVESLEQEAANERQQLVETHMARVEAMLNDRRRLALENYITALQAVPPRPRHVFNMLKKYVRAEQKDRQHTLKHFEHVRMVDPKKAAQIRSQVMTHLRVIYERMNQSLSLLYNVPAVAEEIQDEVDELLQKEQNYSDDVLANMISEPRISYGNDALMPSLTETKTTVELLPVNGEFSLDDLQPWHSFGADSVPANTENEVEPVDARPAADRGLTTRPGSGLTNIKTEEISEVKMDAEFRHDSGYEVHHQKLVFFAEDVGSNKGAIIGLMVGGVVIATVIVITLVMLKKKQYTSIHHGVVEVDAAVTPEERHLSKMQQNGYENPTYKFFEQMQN
How it was run: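 Peptide was dissolved in water at pH 4.2–4.5 or 7.2–7.4, filtered and centrifuged to leave monomers. ThT and NaCl were added to give 1 or 5 mg/mL peptide final. Plates were sealed and read at 37 °C with orbital shaking for 3 days (ex 445 nm/em 490 nm, bottom read). Triplicates, with peptide-free ThT background subtracted; mean and SD were reported.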

[2] = target: Amyloid-beta precursor protein (Homo sapiens) (UniProt P05067); test: Amyloid aggregation property at high concentration by atomic force microscopy analysis
How it was run: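 AFM in dynamic mode on 10 μL aliquots taken at the endpoint of the agitated aggregation samples: ThT samples (37 °C, pH ~4.5 or ~7.4) after 3 days and CD samples (200–300 μM, 150 mM NaCl) after 2 weeks.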

[3] = target: Amyloid-beta precursor protein (Homo sapiens) (UniProt P05067); test: Amyloid aggregation property at high concentration by CD spectroscopy
How it was run: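 Far-UV CD (185–260 nm, spectra truncated at 195 nm) in a 1.0 mm cuvette. Samples were 200–300 μM peptide with 150 mM NaCl at pH 4.5 or 7.4, kept at 37 °C and shaken at 500 rpm between acquisitions. Each spectrum is the average of 3 scans at 50 nm/min, solvent-subtracted, Savitzky–Golay smoothed, and expressed as mean residue molar ellipticity.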

Activity [1]	Activity [2]	Activity [3]	Structure (SMILES)	Activity (INS-1E)
–	–	–	CC[C@H](C)[C@@H]1NC(=O)[C@H](Cc2ccc(O)cc2)NC(=O)[C@H](CC(C)C)NC(=O)[C@H](CCCNC(=N)N)NC(=O)[C@H](C(C)C)NC(=O)[C@@H](NC(=O)[C@H](CCC(=O)O)NC(=O)[C@H](CCC(=O)O)NC(=O)[C@H](CCC(=O)O)NC(=O)[C@H](CCSC)NC(=O)[C@H](CCC(N)=O)NC(=O)[C@H](CCCCN)NC(=O)[C@H](CO)NC(=O)[C@H](CC(C)C)NC(=O)[C@H](CC(=O)O)NC(=O)[C@H](CO)NC(=O)[C@@H](NC(=O)[C@H](Cc2ccccc2)NC(=O)[C@@H](NC(=O)CNC(=O)[C@H](CCC(=O)O)NC(=O)CNC(=O)[C@@H](N)Cc2cnc[nH]2)[C@@H](C)O)[C@@H](C)O)CSSC[C@@H](C(=O)O)NC(=O)[C@@H]2CCCN2C(=O)[C@@H]2CCCN2C(=O)[C@@H]2CCCN2C(=O)[C@H](CCCNC(=N)N)NC(=O)CNC(=O)[C@H](CO)NC(=O)[C@H](CO)NC(=O)[C@@H]2CCCN2C(=O)CNC(=O)CNC(=O)[C@H](CC(=O)O)NC(=O)[C@H](CCCCN)NC(=O)[C@H](CC(C)C)NC(=O)[C@H](Cc2c[nH]c3ccccc23)NC(=O)[C@H](CCC(N)=O)NC1=O (H-HGEGTFTSDLSKQMEEECVRLYIQWLKDGGPSSGRPPPC-OH; disulfide 18-39)	inactive
Active	Active	Active	CC[C@H](C)[C@H](NC(=O)[C@H](Cc1ccc(O)cc1)NC(=O)[C@H](CC(C)C)NC(=O)[C@H](CCCNC(=N)N)NC(=O)[C@@H](NC(=O)[C@H](C)NC(=O)[C@H](CCC(=O)O)NC(=O)[C@H](CCC(=O)O)NC(=O)[C@H](CCC(=O)O)NC(=O)[C@H](CCSC)NC(=O)[C@H](CCC(N)=O)NC(=O)[C@H](CCCCN)NC(=O)[C@H](CO)NC(=O)[C@H](CC(C)C)NC(=O)[C@H](CC(=O)O)NC(=O)[C@H](CO)NC(=O)[C@@H](NC(=O)[C@H](Cc1ccccc1)NC(=O)[C@@H](NC(=O)CNC(=O)[C@H](CCC(=O)O)NC(=O)CNC(=O)[C@@H](N)Cc1cnc[nH]1)[C@@H](C)O)[C@@H](C)O)C(C)C)C(=O)N[C@@H](CCC(N)=O)C(=O)N[C@@H](Cc1c[nH]c2ccccc12)C(=O)N[C@@H](CC(C)C)C(=O)N[C@@H](CCCCN)C(=O)N[C@@H](CC(=O)O)C(=O)NCC(=O)NCC(=O)N1CCC[C@H]1C(=O)N[C@@H](CO)C(=O)N[C@@H](CO)C(=O)NCC(=O)N[C@@H](CCCNC(=N)N)C(=O)N1CCC[C@H]1C(=O)N1CCC[C@H]1C(=O)N1CCC[C@H]1C(=O)N[C@@H](CO)C(=O)O	–
